According to ChEMBL document CHEMBL1127374, “Synthesis and antiviral (HIV-1, HBV) activities of 5-halo-6-methoxy(or azido)-5,6-dihydro-3'-fluoro-3'-deoxythymidine diastereomers. Potential prodrugs to 3'-fluoro-3'-deoxythymidine” (J Med Chem, 1994):

Key:
[1] = Tested for in vitro percent of 3'-fluoro-3'-deoxythymidine(FLT) formed upon incubation with glutathione; type: ADME
In short: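 Test compound incubated with reduced glutathione at a 1:2 molar ratio in phosphate buffer, pH 7.4, 37 °C, 30 min. UV detection at 230 nm for the 5,6-dihydro compound and 265 nm for FLT.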

CCRF-CEM [2] = assay: Tested for in vitro drug concentration which produces 50% survival of HIV-1 infected CEM cells relative to uninfected untreated controls; type: functional, cell-based; settings: Homo sapiens
In short: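 CEM T4 lymphocytes infected with small amounts of HIV-1, so that a complete replication cycle is needed for cell killing. Protection from cytolysis measured. EC50 is the concentration giving 50% survival of infected cells relative to uninfected untreated controls. AZT-treated positive control run at the same time under identical conditions.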

[3] = Selectivity index is the ratio of IC50 value to that of EC50 value; type: functional
In short: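 CEM T4 lymphocytes infected with small amounts of HIV-1, with a full replication cycle needed for cell killing. EC50 is the concentration giving 50% survival of infected cells relative to uninfected untreated controls. IC50 is the concentration giving 50% survival of uninfected untreated CEM cells. SI = IC50/EC50. An AZT-treated control was run alongside.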

CCRF-CEM [4] = assay: Tested for in vitro drug concentration which results in 50% survival of uninfected untreated control CEM cells; type: functional, cell-based; settings: Homo sapiens
In short: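 Uninfected CEM T4 lymphocytes exposed to the test compound alongside the anti-HIV protection assay, with an AZT control run concurrently. IC50 is the concentration giving 50% survival relative to uninfected untreated control cells.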

MT4 = assay: Tested for in vitro cytopathic effect of HIV for MT-4 cells; type: functional, cell-based; settings: Homo sapiens
[5] = (§1) Compound was tested in vitro against intracellular DNA hepatitis B virus of human liver cells; type: functional
In short: (§2)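 HBV-producing human liver 2.2.15 cells grown to confluence, then dosed daily for 9 continuous days with daily medium change. Medium collected at days 0, 3, 6 and 9 for extracellular virion HBV DNA. Cells lysed 24 h after day 9 for intracellular HBV genomic forms (replication). EC50 and EC90 derived from HBV DNA levels.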

[6] = Selectivity index is the ratio of CC50 to that of EC50 (anti-hepatitis B virus activity in extracellular DNA); type: functional
In short: (§3)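 Selectivity index calculated as CC50 (neutral red uptake, 2.2.15 cells, 9-day daily dosing) divided by EC50 from HBV DNA (extracellular virion DNA in line 3, intracellular DNA in line 4).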

[7] = (§4) Compound was tested in vitro against extracellular DNA hepatitis B virus of human liver cells; type: functional; in short: as §2
[8] = Tested for in vitro cytotoxic concentration against hepatitis B irus replication in chronically HBV-producing human liver cells; type: functional
In short: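 Confluent 2.2.15 cells dosed daily for 9 days as in the anti-HBV assay. Four concentrations in 3–10-fold steps, triplicate cultures, untreated controls on each plate, cell-free wells to correct for light scattering. Neutral red uptake read at 510 nm 24 h after day 9, relative to untreated cells. CC50 taken as the 50% cytotoxic concentration.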

[9] = Selectivity index is the ratio of CC50 to that of EC50 (anti-hepatitis B virus activity in intracellular DNA); type: functional; in short: as §3
[10] = as §1; type: functional, cell-based; in short: as §2
[11] = as §4; type: functional; remark: listed apart in the source
In short: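 2.2.15 cells (chronically HBV-producing human liver line) grown to confluence, then dosed daily for 9 continuous days with medium changed daily. Extracellular virion HBV DNA in medium sampled at days 0, 3, 6 and 9 and quantified; intracellular HBV genomic forms analysed from cells lysed 24 h after day 9.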

For `CO[C@@H]1N(C2CC(F)C(CO)O2)C(=O)NC(=O)[C@@]1(C)I` (some centres undefined), the FLT [1] was 90%, the EC50 (CCRF-CEM [2]) was 0.00375 µM and the Selectivity index [3] was 3250. It also gave an IC50 (CCRF-CEM [4]) of 12.2 µM.

In the case of `CO[C@H]1N(C2CC(F)C(CO)O2)C(=O)NC(=O)[C@]1(C)Cl` (some centres undefined), the FLT [1] is reported as 0%, the EC50 (CCRF-CEM [2]) is reported as 5.55 µM and the Selectivity index [3] is reported as greater than 144. It also gave an IC50 (CCRF-CEM [4]) greater than 800 µM.

`Cc1cn([C@H]2C[C@H](N=[N+]=[N-])[C@@H](CO)O2)c(=O)[nH]c1=O` [ZIDOVUDINE] showed an EC50 (MT4) of 0.004 µM, an EC50 (CCRF-CEM [2]) of 0.003 µM and a Selectivity index [3] of 167000. It also gave an IC50 (CCRF-CEM [4]) of 500 µM.

Work on `CC1(Br)C(=O)NC(=O)N([C@H]2C[C@H](F)[C@@H](CO)O2)C1N=[N+]=[N-]` (mixture of isomers) yielded an EC90 [5] of 57 µM, an FLT [1] of 95% and a Selectivity index [6] of 4.2. For the same compound, the EC90 [7] was 42 µM, the EC50 (CCRF-CEM [2]) was 0.0145 µM and the CC50 [8] was 176 µM. For the same compound, the Selectivity index [9] was 3.1, the Selectivity index [3] was 7140 and the IC50 (CCRF-CEM [4]) was 100 µM. It also gave an EC50 [10] of 13 µM.

Work on `Nc1ccn([C@H]2CC[C@@H](CO)O2)c(=O)n1` [ZALCITABINE] yielded an EC90 [5] of 12 µM, an EC50 [11] of 1.3 µM and a Selectivity index [6] of 27. For the same compound, the EC90 [7] was 8.1 µM, the CC50 [8] was 219 µM and the Selectivity index [9] was 18. It also gave an EC50 [10] of 2.1 µM.

Work on `CO[C@@H]1N(C2CC(F)C(CO)O2)C(=O)NC(=O)[C@@]1(C)Br` (some centres undefined) yielded an EC90 [5] of 118 µM, an EC50 [11] of 21 µM and an FLT [1] of 10%. It also gave a Selectivity index [6] of 16, an EC90 [7] of 67 µM and an EC50 (CCRF-CEM [2]) of 0.00325 µM. It also gave a CC50 [8] of 1040 µM, a Selectivity index [9] of 8.8 and a Selectivity index [3] of 2990. The IC50 (CCRF-CEM [4]) was 9.72 µM and the EC50 [10] was 26 µM.

For `CO[C@H]1N(C2CC(F)C(CO)O2)C(=O)NC(=O)[C@@]1(C)Cl` (some centres undefined), the FLT [1] was 0%, the EC50 (CCRF-CEM [2]) was 37.9 µM and the Selectivity index [3] was greater than 21. It also gave an IC50 (CCRF-CEM [4]) greater than 800 µM.

`CO[C@H]1N(C2CC(F)C(CO)O2)C(=O)NC(=O)[C@]1(C)I` (some centres undefined) gave an FLT [1] of 50%, an EC50 (CCRF-CEM [2]) of 50 µM and a Selectivity index [3] of 1. For the same compound, the IC50 (CCRF-CEM [4]) was 57.3 µM.

Work on `CO[C@H]1N(C2CC(F)C(CO)O2)C(=O)NC(=O)[C@]1(C)Br` (some centres undefined) yielded an EC90 [5] of 42 µM, an EC50 [11] of 6 µM and an FLT [1] of 10%. It also gave a Selectivity index [6] of 21, an EC90 [7] of 36 µM and an EC50 (CCRF-CEM [2]) of 0.00525 µM. It also gave a CC50 [8] of 765 µM, a Selectivity index [9] of 18 and a Selectivity index [3] of 328. The IC50 (CCRF-CEM [4]) was 1.72 µM and the EC50 [10] was 13 µM.
